Assay outcomes deposited in PubChem BioAssay by several laboratories.
PfGluPho inh: PfG6PD (Plasmodium falciparum) enzyme inhibition | PfGluPho enzyme, NADPH resazurin-diaphorase fluorescence | inhibition, % at 20 µM | actives 0.78% (n = 350,000) | AID 504690;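 active = inhibition reaching at least a set limit at 20 µM in the primary screen, cut at about 59% in these data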;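 also: 0% = DMSO wells with substrate and 100% = DMSO wells lacking glucose-6-phosphate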
Tb hexokinase: T. brucei hexokinase 1 inhibition. actives 0.11% (n = 220,000). recombinant TbHK1, G6PDH-coupled NADH A340. inhibition, % at 10 µM. AID 1430;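 active = inhibition of 50% or more in the single-dose primary screen; inactive = inhibition below 50%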
Diaph inh CS: diaphorase inhibition or chemical oxidation counter-screen; actives 0.69% (n = 190,000); diaphorase resazurin-to-resorufin fluorescence, NADH, 16 min; bacterial (C. kluyveri) enzyme, not human; inhibition, % at 20 µM;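 active = primary screen inhibition at 20 µM above a set limit, cut at about 50% in these data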;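 also: plate controls were DMSO with full reaction for no effect and wells lacking NADH for full effect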
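Assay system – diaphorase enzyme from Clostridium kluyveri · Amount – diaphorase 0.14 U/mL (working solution) · Times – reaction incubation of 16 min at room temperature · Controls – No-NADH positive control and DMSO neutral control · Signal – resorufin fluorescence 544/590 nm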
HKDC1 inh: HKDC1 (human) hexokinase inhibition | Q2TB90 | recombinant HKDC1, G6PDH/diaphorase resazurin coupled fluorescence | inhibition, % at 20 µM | actives 0.16% (n = 340,000) | AID 493160;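 active = inhibition above about 35% when tested at 20 µM, limit read from the data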;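 also: plate controls were DMSO wells with enzyme for no effect and DMSO wells lacking enzyme for full effect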
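Test system: HK5 enzyme. Quantity: 5 µg/mL HK5 final. Reagent: glucose and ATP substrates. Schedule: 90 min reaction incubation at room temperature, dark. Technique: resazurin-to-resorufin fluorescence via G6PDH and diaphorase coupling, 525/613 nm. Control set: DMSO wells with and without enzyme mix.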
G6PDH CS: inhibits Leuconostoc G6PDH, flagging false hits in G6PDH-based assays | actives 0.12% (n = 200,000) | AID 1020 | inhibition, % at 5 µM | Purified L. mesenteroides G6PDH, diaphorase/resazurin coupled fluorescence, 45 min; in the data active = inhibition above about 50%
Numbers without * were called inactive; / = no result shown. Compounds with a hit are over-represented: about 1.3% of the library has one in this group of screens.

SMILES	PfGluPho inh	Tb hexokinase	Diaph inh CS	HKDC1 inh	G6PDH CS
Cc1cccn2c(=O)c3cc(C(=O)NCC4CCCO4)c(=N)n(C4CCCCC4)c3nc12 (centres undefined)	-0.1	/	/	-26.3	/
N/C(=N\OS(=O)(=O)c1ccc(Cl)cc1)c1ccncc1	21.0	0.6	2.6	-3.9	-4.9
COc1ccc(/C=N/NC(=O)c2cc(O)c(O)c(O)c2)cc1Cn1cc([N+](=O)[O-])cn1	53.4	-7.6	66.3*	15.6	7.4
O=C(CSc1ccc2nnc(-c3ccc(Cl)cc3)n2n1)N1CCCc2ccccc21	3.3	-9.5	-0.6	-7.5	-65.5
COc1ccc(S(=O)(=O)Cc2ccc(C(=O)N3CCc4ccccc4C3)o2)cc1	-7.7	4.9	16.5	2.8	6.7
O=C(NNC(=S)NC(=O)c1ccccc1[N+](=O)[O-])c1ccccc1O	-44.4	-8.8	59.3*	-27.8	5.4
O=C(CCc1ccccc1)NC(c1cccs1)c1cc(Cl)c2cccnc2c1O (centres undefined)	-19.1	28.4	-5.9	-28.2	3.9
S=c1[nH]c(-c2ccccc2)cn1/N=C/c1ccccc1Br	34.6	-4.6	46.1	2.6	-5.5
CCOC(=O)CC1CCCCN1C(=O)CCCn1nnnc1CN1CCOCC1 (centres undefined)	-14.0	/	/	-3.2	/
C/C(CC(=O)N1CCN(C=O)CC1)=N\NC(=O)c1cc2ccccc2cc1O	57.9	31.3	88.3*	22.7	3.2
O=C(NCc1ccco1)c1cnn2c(C(F)(F)F)cc(-c3cccs3)nc12	6.8	2.8	57.9*	-0.4	8.7
Cc1sc2ncnc(SCC(=O)c3ccc(O)cc3O)c2c1C	-13.3	-28.4	/	0.5	/
Oc1ccc(NCc2cccc(OCc3ccc(F)cc3)c2)cc1	48.2	-7.6	23.0	3.4	25.3
O=[N+]([O-])c1ccccc1/C=C/C=N/n1c(-c2ccc(Cl)cc2)n[nH]c1=S	4.2	-5.6	21.5	-30.6	-0.6
C#CCOCCOCCOCCNc1nc(N2CCN(C(=O)CCCCCCCCCCNC(=O)[C@H]([C@@H](C)CC)n3cc(CCCCCN)nn3)CC2)nc(N2CCN(C(=O)CCCCCCCCCCNC(=O)[C@H](CO)n3cc(CCCCCN)nn3)CC2)n1	60.7*	/	/	-2.9	/
Cc1ccc(Nc2c([N+](=O)[O-])ccc3c2=NC2(CCCCC2)N=3)cc1	28.5	-3.4	50.7*	16.9	9.7
O=C(NN=Cc1ccccc1Cl)c1cccc2ccccc12	-3.2	/	/	-1.8	/
CC(CCC(C)C(C)(C)C)[C@@H]1CC[C@H]2C3C[C@H](OS(O)(=S)=S)[C@H]4C[C@H](OS(O)(=S)=S)[C@@H](OS(O)(=S)=S)C[C@]4(C)[C@H]3CC[C@]12C (some centres undefined) (tested in a mixture with another compound)	-53.5	/	/	81.2*	/
O=C(Nc1ccc(Oc2ccccc2)cc1)N[C@@H](Cc1ccccc1)C(=O)O	-31.0	/	/	0.3	/
COc1ccc(C=Nc2ccc3[nH]ncc3c2)c(O)c1	21.8	-7.3	65.5*	10.5	40.4
COc1cc(/C=N/NC(=S)Nc2cccc(Cl)c2C)ccc1OCC(=O)N1CC(C)OC(C)C1 (centres undefined)	9.3	-24.8	54.4*	-13.4	-23.8
COc1cccc(-c2nc(SCC(=O)Nc3nc(-c4ccccc4)c(C)s3)[nH]c(=O)c2C#N)c1	-56.4	1.0	81.3*	6.5	7.6
O=C(CSc1nnc(-c2c[nH]c3ccccc23)o1)N1c2ccccc2CCc2ccccc21	12.4	-9.0	22.5	-5.6	6.4
COc1cc(C(=O)Nc2scc(-c3ccc(Br)cc3)c2C(=O)O)cc(OC)c1OC	59.4*	/	/	14.0	/
C#CCOCCOCCOCCNc1nc(N2CCN(C(=O)CCCCCCCCCCNC(=O)[C@H]([C@@H](C)CC)n3cc(CCCCN=C(N)N)nn3)CC2)nc(N2CCN(C(=O)CCCCCCCCCCNC(=O)[C@H](CO)n3cc(CCCCCN)nn3)CC2)n1	64.2*	/	/	6.3	/
SMILES	PfGluPho inh	Tb hexokinase	Diaph inh CS	HKDC1 inh	G6PDH CS
O=C(CN1CCN(c2cccc(Cl)c2)CC1)Nc1nccs1	-20.7	3.5	-5.0	13.3	10.2
Cc1ccc(CN2C(=O)CNC2=S)cc1	7.6	-3.3	-2.5	-6.5	2.1
Cc1c(C(=O)N2CC3(CC(c4cccc(NC(=O)CC(c5ccccc5)c5ccccc5)c4)=NO3)C[C@@H]2C(N)=O)cc([N+](=O)[O-])cc1[N+](=O)[O-] (some centres undefined)	12.7	-7.1	/	0.1	/
CN1CCN(c2ccccc2NC(=O)COc2ccc(Br)cc2)CC1	15.5	-2.3	8.4	6.8	-4.6
CC(Sc1nnc(-c2ccccc2)c(-c2ccccc2)n1)C(=O)Nc1ncc(Cl)cc1Cl (centres undefined)	19.5	-6.4	52.6*	13.6	-10.7
Cn1cccc1CNC(=O)Nc1ccc(Cl)cc1	-7.8	1.8	15.1	-15.2	-0.9
Cc1cccc(OCC(=O)NCC(=O)N/N=C/c2ccc(O)cc2O)c1	-35.5	-28.3	/	-39.9	/
CCN(CC)CCN1C(=O)C(O)=C(C(=O)c2ccco2)C1c1ccccn1 (centres undefined)	10.5	-24.4	60.4*	1.0	9.7
